A short description of data set [1]: Stability in pH 7.4 phosphate buffer assessed as compound degradation at 30 uM by HPLC analysis. It counts as physicochemical. The settings on record: pH 7.4, 30 µM.
Data set [2] deals with T1, Neuromedin-K receptor (Homo sapiens, UniProt P29371).
T1 sequence (P29371 whole entry): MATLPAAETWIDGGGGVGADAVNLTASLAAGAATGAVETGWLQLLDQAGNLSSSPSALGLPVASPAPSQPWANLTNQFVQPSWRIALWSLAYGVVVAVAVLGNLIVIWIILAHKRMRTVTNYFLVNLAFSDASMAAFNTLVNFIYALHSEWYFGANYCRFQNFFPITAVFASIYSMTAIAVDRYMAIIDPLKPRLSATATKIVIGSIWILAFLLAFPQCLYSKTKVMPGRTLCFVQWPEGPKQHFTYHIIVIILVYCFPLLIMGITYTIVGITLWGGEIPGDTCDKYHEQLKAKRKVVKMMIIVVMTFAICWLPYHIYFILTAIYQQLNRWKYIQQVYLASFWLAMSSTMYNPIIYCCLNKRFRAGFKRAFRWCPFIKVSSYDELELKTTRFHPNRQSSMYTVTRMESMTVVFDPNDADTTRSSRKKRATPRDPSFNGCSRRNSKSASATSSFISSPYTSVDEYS
The data set can be described thus: Antagonistic activity against NK3R (unknown origin) expressed in CHO cells assessed as inhibition of NKB-induced intracellular calcium flux by Calcium 4 assay. It counts as functional, cell-based. A general note: Calcium assays in cells follow changes in intracellular calcium, usually with a dye or a luminescent sensor.

Data set [3] can be described thus: Photo-stability in 50 mM pH 7.4 phosphate buffer assessed as compound degradation at 30 uM under UV-light irradiation by HPLC analysis. It counts as physicochemical. The settings on record: pH 7.4, 30 µM. An outline of the steps:
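Compound at 30 μM in 50 mM phosphate buffer pH 7.4/EtOH 70:30 (0.1% DMSO) was exposed to a mercury xenon lamp (1500 W/m^2). Aliquots sampled at intervals were diluted 1:1 with MeCN and run on HPLC with 254 nm detection. Ratios were calculated from calibration curves.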

The nature of data set [4]: Stability in pH 10 carbonate buffer assessed as compound degradation at 30 uM by HPLC analysis. It counts as physicochemical. The settings on record: pH 10, 30 µM.
Data set [5] is described as follows: Stability in pH 4 acetate buffer assessed as compound degradation at 30 uM by HPLC analysis. The settings on record: pH 4, 30 µM. In kind it is physicochemical.
The nature of data set [6]: Stability in rat serum assessed as compound degradation at 50 uM by HPLC analysis. It counts as ADME, cell-free.
The target in data set [7] is T1, Neuromedin-K receptor. The data set can be described thus: Antagonistic activity against NK3R (unknown origin) expressed in CHO cells assessed as inhibition of NKB-induced intracellular calcium flux under UV-light irradiation by Calcium 4 assay. In kind it is functional, cell-based.
Data set [8] is described as follows: Photo-stability in 50 mM pH 7.4 phosphate buffer assessed as compound degradation at 30 uM exposed to xenon lamp irrational (> 325 nm) by HPLC analysis. It counts as physicochemical. The settings on record: pH 7.4, 30 µM. In short, it runs like this:
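Compound at 30 μM in 50 mM phosphate buffer pH 7.4/EtOH 70:30 (0.1% DMSO) was irradiated with a xenon arc lamp (900 W/m^2), with filters cutting wavelengths below 325 nm. Aliquots taken at intervals were diluted with MeCN and analysed by HPLC with 254 nm UV detection. Remaining amounts were taken from calibration curves.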

Usually IC50 stands for the point on the concentration scale where inhibition reaches its midpoint.

As for `CC1c2nnn(-c3ccc4ccccc4n3)c2CCN1C(=O)c1ccc(F)cc1` (stereo unspecified), the Stability result in data set [1], in data set [3], in data set [4], in data set [5] and in data set [6] was “Stable” throughout. Further, at Neuromedin-K receptor [2], the IC50 is 4.1 µM.

Take `CC1c2noc(-c3ccc4ccccc4n3)c2CCN1C(=O)c1ccc(F)cc1` (stereo unspecified): the Stability result is on record as “Stable” in data set [1]; “Unstable” in data set [3]; “Unstable” in data set [8]; “Stable” in data set [4]; “Stable” in data set [5]; “Stable” in data set [6]. The IC50 on Neuromedin-K receptor [2] was 10.3 µM; at Neuromedin-K receptor [7], > 100 µM.

`CC1c2onc(-c3ccc4ccccc4n3)c2CCN1C(=O)c1ccc(F)cc1` (stereo unspecified): the Stability result in data set [1], in data set [3], in data set [4], in data set [5] and in data set [6] was “Stable” in each case. In addition, the IC50 at Neuromedin-K receptor [2] is 8.2 µM.

For the compound `C[C@@H]1c2nnc(-c3ccc4ccccc4n3)n2CCN1C(=O)c1ccc(F)cc1`, the Stability result in data set [1], in data set [3], in data set [4], in data set [5] and in data set [6] was “Stable” in each case. On Neuromedin-K receptor [2], the IC50 amounted to 0.26 µM.

Regarding `C[C@@H]1c2noc(-c3ccc4ccccc4n3)c2CCN1C(=O)c1ccc(F)cc1`, the Stability entry in data set [1], in data set [4], in data set [5] and in data set [6] was “Stable” each time. At Neuromedin-K receptor [2], the IC50 came to 11.8 µM.

With `C[C@H]1c2noc(-c3ccc4ccccc4n3)c2CCN1C(=O)c1ccc(F)cc1`, the Stability result in data set [1], in data set [4], in data set [5] and in data set [6] was “Stable” in each case. For the same compound, the IC50 on Neuromedin-K receptor [2] was found to be 13.7 µM.

These data come from ChEMBL document CHEMBL4392855, “Scaffold hopping of fused piperidine-type NK3 receptor antagonists to reduce environmental impact” (Bioorg Med Chem, 2019).
